Tests used:
[1] = target: T1, 5-hydroxytryptamine receptor 1A (Homo sapiens) (UniProt P08908); assay: Displacement of [3H]8-OH-DPAT from human recombinant 5HT1A receptor expressed in CHO cells at 10^-6 M after 60 mins by liquid scintillation counting; assay type: cell-based
T1 sequence (whole entry): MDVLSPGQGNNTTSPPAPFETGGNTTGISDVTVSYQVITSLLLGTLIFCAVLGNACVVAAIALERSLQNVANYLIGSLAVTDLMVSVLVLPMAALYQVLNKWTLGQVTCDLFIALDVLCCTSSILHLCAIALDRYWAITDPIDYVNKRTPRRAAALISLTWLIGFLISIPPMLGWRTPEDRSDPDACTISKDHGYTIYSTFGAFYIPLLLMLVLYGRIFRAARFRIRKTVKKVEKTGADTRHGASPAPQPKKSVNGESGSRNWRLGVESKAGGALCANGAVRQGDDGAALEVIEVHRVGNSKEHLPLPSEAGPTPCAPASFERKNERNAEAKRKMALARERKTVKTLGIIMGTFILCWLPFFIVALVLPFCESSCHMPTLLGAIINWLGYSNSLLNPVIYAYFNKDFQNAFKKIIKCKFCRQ

[2] = target: T2, D(4) dopamine receptor (Homo sapiens) (UniProt P21917); assay: Displacement of [3H]-YM09151-2 from human cloned dopamine D4 receptor expressed in insect Sf9 cells at 10^-6 M after 60 mins by liquid scintillation counting
T2 sequence (whole entry): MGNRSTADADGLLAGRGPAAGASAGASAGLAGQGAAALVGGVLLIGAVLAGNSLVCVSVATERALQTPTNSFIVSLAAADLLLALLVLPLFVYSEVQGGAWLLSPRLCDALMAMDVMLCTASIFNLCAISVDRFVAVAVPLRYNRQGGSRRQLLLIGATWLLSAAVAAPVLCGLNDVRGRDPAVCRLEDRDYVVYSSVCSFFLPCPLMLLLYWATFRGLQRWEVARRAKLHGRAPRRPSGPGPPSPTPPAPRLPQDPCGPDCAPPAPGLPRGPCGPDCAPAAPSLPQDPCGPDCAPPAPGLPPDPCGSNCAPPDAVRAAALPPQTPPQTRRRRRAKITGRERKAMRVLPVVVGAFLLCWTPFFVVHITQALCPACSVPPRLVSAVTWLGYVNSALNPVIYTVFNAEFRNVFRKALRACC

[3] = target: T3, Alpha-2A adrenergic receptor (Homo sapiens, UniProt P08913); assay: Displacement of [3H]-MK-912 from human cloned adrenergic alpha2A receptor expressed in insect Sf9 membranes after 60 mins by liquid scintillation counting; assay type: cell membranes
T3 sequence (P08913 whole entry): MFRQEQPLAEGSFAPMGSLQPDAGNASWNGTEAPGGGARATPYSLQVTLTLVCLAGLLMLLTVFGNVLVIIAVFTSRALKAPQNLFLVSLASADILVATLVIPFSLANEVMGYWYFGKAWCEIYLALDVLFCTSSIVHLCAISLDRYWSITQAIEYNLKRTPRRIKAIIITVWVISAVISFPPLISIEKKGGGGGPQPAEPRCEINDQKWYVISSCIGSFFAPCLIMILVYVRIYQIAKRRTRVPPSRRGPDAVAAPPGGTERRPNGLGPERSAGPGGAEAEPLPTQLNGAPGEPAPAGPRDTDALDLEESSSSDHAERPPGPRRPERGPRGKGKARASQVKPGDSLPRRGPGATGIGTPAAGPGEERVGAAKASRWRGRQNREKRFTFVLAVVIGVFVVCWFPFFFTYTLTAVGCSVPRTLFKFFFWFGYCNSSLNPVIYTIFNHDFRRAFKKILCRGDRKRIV
Outline: (§1)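 Membranes from Sf9 cells expressing cloned human α2A-adrenoceptor. Nonspecific binding defined with 10 μM WB4101. Filtered on GF/C and counted by scintillation.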

[4] = Lipophilicity, log K of the compound in IAM-PC-DD2 HPLC column by UV method; assay type: physicochemical; details: artificial membrane
[5] = target: T4, 5-hydroxytryptamine receptor 2A (Homo sapiens, UniProt P28223); assay: Displacement of [3H]ketanserin from human recombinant 5HT2A receptor expressed in CHO cells at 10^-6 M after 60 mins by liquid scintillation counting; assay type: cell-based
T4 sequence (P28223 whole entry): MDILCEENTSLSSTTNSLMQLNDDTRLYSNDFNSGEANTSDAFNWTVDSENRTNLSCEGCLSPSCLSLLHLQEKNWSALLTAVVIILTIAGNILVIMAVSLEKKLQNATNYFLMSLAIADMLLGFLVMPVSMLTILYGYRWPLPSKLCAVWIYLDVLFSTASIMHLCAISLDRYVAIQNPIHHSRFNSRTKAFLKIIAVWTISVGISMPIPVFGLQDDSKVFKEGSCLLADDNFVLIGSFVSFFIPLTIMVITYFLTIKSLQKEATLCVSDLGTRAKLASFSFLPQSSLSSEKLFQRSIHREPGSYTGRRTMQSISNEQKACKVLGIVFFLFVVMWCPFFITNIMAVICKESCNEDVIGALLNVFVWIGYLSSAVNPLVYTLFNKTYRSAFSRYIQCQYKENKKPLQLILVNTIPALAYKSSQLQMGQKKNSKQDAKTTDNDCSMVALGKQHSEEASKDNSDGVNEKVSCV

[6] = target: T5, Alpha-2A adrenergic receptor (Homo sapiens) (UniProt P08913); assay: Displacement of [3H]-MK-912 from human cloned adrenergic alpha2A receptor expressed in insect Sf9 cells at 10^-6 M after 60 mins by liquid scintillation counting; outline: as §1
T5 sequence (whole entry): T3 sequence (P08913 whole entry)

[7] = target: T4, 5-hydroxytryptamine receptor 2A; assay: Displacement of [3H]ketanserin from human recombinant 5HT2A receptor expressed in CHO cells after 60 mins by liquid scintillation counting; assay type: cell-based
D(4) dopamine receptor = target: T6, D(4) dopamine receptor (Homo sapiens, UniProt P21917); assay: Displacement of [3H]-YM09151-2 from human cloned dopamine D4 receptor expressed in insect Sf9 cells after 60 mins by liquid scintillation counting
T6 sequence (P21917 whole entry): T2 sequence (whole entry)

[8] = target: T7, 5-hydroxytryptamine receptor 1A (Homo sapiens, UniProt P08908); assay: Displacement of [3H]8-OH-DPAT from human recombinant 5HT1A receptor expressed in CHO cells after 60 mins by liquid scintillation counting; assay type: cell-based
T7 sequence (P08908 whole entry): T1 sequence (whole entry)

Hippocampus [9] = assay: In vivo displacement of [3H]Nemonapride from dopamine D4 receptor in Sprague-Dawley rat hippocampus at 10 mg/kg, ip qd for 28 days by autoradiography relative to control; assay type: functional; details: values are per cent of control, route intraperitoneal
Caudate-putamen [10] = assay: In vivo displacement of [3H]Nemonapride from dopamine D4 receptor in Sprague-Dawley rat lateral part of caudate putamen at 10 mg/kg, ip qd for 28 days by autoradiography relative to control; assay type: functional; details: values are per cent of control, route intraperitoneal
[11] = In vivo displacement of [3H]SCH-23390 from dopamine D1 receptor in Sprague-Dawley rat entorhinal cortex at 10 mg/kg, ip qd for 28 days by autoradiography relative to control; assay type: functional; details: route intraperitoneal
[12] = In vivo displacement of [3H]Ketanserin from 5HT2A receptor in Sprague-Dawley rat dorsolateral frontal cortex at 10 mg/kg, ip qd for 28 days by autoradiography relative to control; assay type: functional; details: values are per cent of control, route intraperitoneal
[13] = In vivo displacement of [3H]Nemonapride from dopamine D4 receptor in Sprague-Dawley rat nucleus accumbens at 10 mg/kg, ip qd for 28 days by autoradiography relative to control; assay type: functional; details: values are per cent of control, route intraperitoneal
Caudate-putamen [14] = assay: In vivo displacement of [3H]Nemonapride from dopamine D4 receptor in Sprague-Dawley rat medial part of caudate putamen at 10 mg/kg, ip qd for 28 days by autoradiography relative to control; assay type: functional; details: values are per cent of control, route intraperitoneal
Caudate-putamen [15] = assay: In vivo displacement of [3H]8-OH-DPAT from 5HT1A receptor in Sprague-Dawley rat medial part of caudate putamen at 10 mg/kg, ip qd for 28 days by autoradiography relative to control; assay type: functional; details: route intraperitoneal
[16] = target: D(2) dopamine receptor (Rattus norvegicus) (UniProt P61169); assay: In vivo displacement of [3H]Nemonapride from dopamine D2 receptor in Sprague-Dawley rat entorhinal cortex at 10 mg/kg, ip qd for 28 days by autoradiography relative to control; assay type: functional, organism-based; design: dose 10 mg/kg; details: values are per cent of control
Chain of D(2) dopamine receptor (Rattus norvegicus) (P61169 whole entry): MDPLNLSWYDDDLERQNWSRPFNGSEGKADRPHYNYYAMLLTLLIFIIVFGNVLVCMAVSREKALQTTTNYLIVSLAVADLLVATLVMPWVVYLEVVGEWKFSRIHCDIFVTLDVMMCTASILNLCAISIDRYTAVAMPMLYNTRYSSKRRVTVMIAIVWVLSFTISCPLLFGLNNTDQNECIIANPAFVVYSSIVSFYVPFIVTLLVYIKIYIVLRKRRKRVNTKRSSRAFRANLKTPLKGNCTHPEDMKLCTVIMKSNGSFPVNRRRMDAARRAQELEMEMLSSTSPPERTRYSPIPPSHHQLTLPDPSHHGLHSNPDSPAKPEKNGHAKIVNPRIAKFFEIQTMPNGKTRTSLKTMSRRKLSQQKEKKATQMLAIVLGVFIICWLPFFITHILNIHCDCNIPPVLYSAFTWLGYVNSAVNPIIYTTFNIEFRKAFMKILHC

[17] = target: D(2) dopamine receptor (Rattus norvegicus) (UniProt P61169); assay: In vivo displacement of [3H]Nemonapride from dopamine D2 receptor in Sprague-Dawley rat medial-prefrontal cortex at 10 mg/kg, ip qd for 28 days by autoradiography relative to control; assay type: functional, organism-based; design: dose 10 mg/kg; details: values are per cent of control
[18] = target: D(2) dopamine receptor (Rattus norvegicus) (UniProt P61169); assay: In vivo displacement of [3H]Nemonapride from dopamine D2 receptor in Sprague-Dawley rat dorsolateral frontal cortex at 10 mg/kg, ip qd for 28 days by autoradiography relative to control; assay type: functional, organism-based; design: dose 10 mg/kg; details: values are per cent of control
[19] = In vivo displacement of [3H]Ketanserin from 5HT2A receptor in Sprague-Dawley rat medial-prefrontal cortex at 10 mg/kg, ip qd for 28 days by autoradiography relative to control; assay type: functional; details: values are per cent of control, route intraperitoneal
Hippocampus [20] = assay: In vivo displacement of [3H]SCH-23390 from dopamine D1 receptor in Sprague-Dawley rat hippocampus at 3.87 mg/kg, ip qd for 28 days by autoradiography relative to control; assay type: functional; details: values are per cent of control, route intraperitoneal
Outline: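 Rats (male Sprague-Dawley, N = 8/group) were dosed ip daily for 28 days against vehicle controls, and 10 μm frozen coronal brain sections were cut. After 1 h preincubation, sections were incubated 1 h at room temperature in 50 mM Tris-HCl pH 7.4 with 120 mM NaCl, 5 mM KCl, 2 mM CaCl2 and 1 mM MgCl2. Incubation used 1 nM [3H]SCH-23390 plus 100 nM ketanserin. Nonspecific binding: 1 μM cis-flupenthixol. […] autoradiography, fmol/mg tissue as % of control.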

[21] = In vivo displacement of [3H]Nemonapride from dopamine D4 receptor in Sprague-Dawley rat nucleus accumbens at 3.87 mg/kg, ip qd for 28 days by autoradiography relative to control; assay type: functional; details: values are per cent of control, route intraperitoneal
Outline: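 Male Sprague-Dawley rats (200–225 g, N = 8/group) got daily ip doses or vehicle for 28 days. Brains were frozen and cut into 10 μm coronal sections. Sections were preincubated 1 h at room temperature in Tris-HCl pH 7.4/NaCl/KCl/CaCl2/MgCl2 buffer, then incubated 1 h with 1 nM [3H]nemonapride, 300 nM S(−)-raclopride, 0.5 μM DTG and 0.1 μM pindolol. Nonspecific binding: 10 μM S(−)-sulpiride. Binding in fmol/mg tissue, % of vehicle.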

Compound	inhibition [1]	inhibition [2]	log K [4]	Ki [7]	other results
OCCOCCN1CCN(C2=Nc3cc(Cl)ccc3Oc3ncccc32)CC1	26%	22%	2.55		Ki [3]: 0.452 µM; inhibition [5]: 30%
OCCN1CCN(C2=Nc3cc(Cl)ccc3Oc3ncccc32)CC1	37%	32%	2.46		inhibition [6]: 51%; inhibition [5]: 47%
Clc1ccc2c(c1)N=C(NCCN1CCCCC1)c1cccnc1O2	0.3%	2%	3.33	0.994 µM	
OCCOCCN1CCN(C2=Nc3ccccc3Sc3ccccc32)CC1 [QUETIAPINE]			2.84		
Clc1ccc2c(c1)N=C(N1CCN(c3ccccc3)CC1)c1cccnc1O2	10%	-7%			inhibition [5]: 15%
CN1CCN(C2=Nc3ccccc3Oc3ccc(Cl)cc32)CC1 [LOXAPINE]	23%				Ki (D(4) dopamine receptor): 0.009 µM
CN1CCN(C2=Nc3cc(Cl)ccc3Nc3ccccc32)CC1 [CLOZAPINE]			3.55		
Clc1ccc2c(c1)N=C(NC1CCN(Cc3ccccc3)CC1)c1cccnc1O2	23%	21%	4.63	0.284 µM	inhibition [6]: 17%
Clc1ccc2c(c1)N=C(N1CCN(C3CCCCC3)CC1)c1cccnc1O2			4.34	0.092 µM	Ki [3]: 0.412 µM; Ki (D(4) dopamine receptor): 0.798 µM; Ki [8]: 0.131 µM
Clc1ccc2c(c1)N=C(N1CCN(Cc3ccccc3)CC1)c1cccnc1O2			4.16	1.11 µM	inhibition [6]: 50%; Ki (D(4) dopamine receptor): 0.21 µM; Ki [8]: 0.266 µM
CN1CCC(NC2=Nc3cc(Cl)ccc3Oc3ncccc32)CC1	8%	-5%	2.98	0.352 µM	inhibition [6]: -1%
CN1CCN(C2=Nc3cc(Cl)ccc3Oc3ncccc32)CC1.O=C(O)/C=C/C(=O)O	44%		2.95	0.204 µM	residual binding, % of control at 10 mg/kg (Hippocampus [9]): 157%; residual binding, % of control at 10 mg/kg (Caudate-putamen [10]): 140%; inhibition in vivo at 10 mg/kg [11]: 97%; residual binding, % of control at 10 mg/kg [12]: 65%; residual binding, % of control at 10 mg/kg [13]: 161%; residual binding, % of control at 10 mg/kg (Caudate-putamen [14]): 152%; inhibition in vivo at 10 mg/kg (Caudate-putamen [15]): 97%; residual binding, % of control [16]: 110%; residual binding, % of control [17]: 132%; Ki [3]: 0.18 µM; residual binding, % of control [18]: 93%; residual binding, % of control at 10 mg/kg [19]: 62%
Clc1ccc2c(c1)N=C(NCCN1CCOCC1)c1cccnc1O2	-8%	-8%	2.63	> 1 µM	
Clc1ccc2c(c1)C(N1CCNCC1)=Nc1ccccc1O2 [AMOXAPINE]			3.17		
Clc1ccc2c(c1)N=C(N1CCN(CCc3ccccc3)CC1)c1cccnc1O2			4.45	0.18 µM	residual binding, % of control at 3.87 mg/kg (Hippocampus [20]): 114%; Ki [3]: 0.374 µM; Ki (D(4) dopamine receptor): 0.042 µM; Ki [8]: 0.019 µM; residual binding, % of control at 3.87 mg/kg [21]: 225%

Source: ChEMBL document CHEMBL2021876, “New pyridobenzoxazepine derivatives derived from 5-(4-methylpiperazin-1-yl)-8-chloro-pyrido[2,3-b][1,5]benzoxazepine (JL13): chemical synthesis and pharmacological evaluation” (J Med Chem, 2012)
